Data reported in article PMC11956937 (bioRxiv, 2025).

Tests used:
human TOP1 = molecular target: T1, human TOP1 (Homo sapiens, UniProt P11387); test: Inhibition of human TOP1 relaxation activity; format: biochemical; settings: comparison of IC50 values for TOP3B and TOP1 relaxation
T1 sequence (P11387 1-765): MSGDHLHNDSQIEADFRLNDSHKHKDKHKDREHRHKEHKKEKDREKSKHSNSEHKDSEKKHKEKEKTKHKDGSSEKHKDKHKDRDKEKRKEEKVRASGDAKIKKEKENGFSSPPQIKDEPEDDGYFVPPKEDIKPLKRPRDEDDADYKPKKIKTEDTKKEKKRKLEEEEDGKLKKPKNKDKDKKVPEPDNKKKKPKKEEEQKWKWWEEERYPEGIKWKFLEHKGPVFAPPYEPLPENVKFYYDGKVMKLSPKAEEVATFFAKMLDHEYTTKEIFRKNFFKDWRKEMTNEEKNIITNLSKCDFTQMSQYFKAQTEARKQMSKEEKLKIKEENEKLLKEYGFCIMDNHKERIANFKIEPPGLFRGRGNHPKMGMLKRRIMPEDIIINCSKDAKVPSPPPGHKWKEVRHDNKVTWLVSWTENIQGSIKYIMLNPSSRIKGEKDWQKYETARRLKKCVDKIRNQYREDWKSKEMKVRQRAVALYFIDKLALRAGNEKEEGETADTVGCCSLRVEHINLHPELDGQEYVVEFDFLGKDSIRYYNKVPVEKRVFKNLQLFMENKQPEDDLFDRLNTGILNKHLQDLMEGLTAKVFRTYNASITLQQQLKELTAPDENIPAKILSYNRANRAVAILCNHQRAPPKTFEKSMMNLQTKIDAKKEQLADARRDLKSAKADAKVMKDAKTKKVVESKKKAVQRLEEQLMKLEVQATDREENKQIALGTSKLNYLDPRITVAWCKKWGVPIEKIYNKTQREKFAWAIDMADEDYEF
Outline: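 Recombinant human TOP1 expressed in S. cerevisiae EKY3, 1 unit, with 200 ng supercoiled pBAD/Thio plasmid in 10 mM Tris-HCl pH 8.0, 150 mM NaCl, 1 mM EDTA, 0.1 mM spermidine, 0.1 mg/mL BSA, 5% glycerol; 37 °C, 30 min; SDS stop. Run on 1% agarose in TAE, 20 h at 25 V; ethidium bromide stain. Remaining supercoiled DNA quantified as % inhibition vs DMSO; TOP1 IC50 compared with TOP3B IC50.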

human TOP3B = human TOP3B (Homo sapiens, UniProt O95985); test: Inhibition of human TOP3B relaxation of supercoiled DNA; format: biochemical; settings: for Inhibition of the DNA relaxation activity of human TOP3B: tested at up to 200 μM concentration
Sequence of human TOP3B (O95985 whole entry): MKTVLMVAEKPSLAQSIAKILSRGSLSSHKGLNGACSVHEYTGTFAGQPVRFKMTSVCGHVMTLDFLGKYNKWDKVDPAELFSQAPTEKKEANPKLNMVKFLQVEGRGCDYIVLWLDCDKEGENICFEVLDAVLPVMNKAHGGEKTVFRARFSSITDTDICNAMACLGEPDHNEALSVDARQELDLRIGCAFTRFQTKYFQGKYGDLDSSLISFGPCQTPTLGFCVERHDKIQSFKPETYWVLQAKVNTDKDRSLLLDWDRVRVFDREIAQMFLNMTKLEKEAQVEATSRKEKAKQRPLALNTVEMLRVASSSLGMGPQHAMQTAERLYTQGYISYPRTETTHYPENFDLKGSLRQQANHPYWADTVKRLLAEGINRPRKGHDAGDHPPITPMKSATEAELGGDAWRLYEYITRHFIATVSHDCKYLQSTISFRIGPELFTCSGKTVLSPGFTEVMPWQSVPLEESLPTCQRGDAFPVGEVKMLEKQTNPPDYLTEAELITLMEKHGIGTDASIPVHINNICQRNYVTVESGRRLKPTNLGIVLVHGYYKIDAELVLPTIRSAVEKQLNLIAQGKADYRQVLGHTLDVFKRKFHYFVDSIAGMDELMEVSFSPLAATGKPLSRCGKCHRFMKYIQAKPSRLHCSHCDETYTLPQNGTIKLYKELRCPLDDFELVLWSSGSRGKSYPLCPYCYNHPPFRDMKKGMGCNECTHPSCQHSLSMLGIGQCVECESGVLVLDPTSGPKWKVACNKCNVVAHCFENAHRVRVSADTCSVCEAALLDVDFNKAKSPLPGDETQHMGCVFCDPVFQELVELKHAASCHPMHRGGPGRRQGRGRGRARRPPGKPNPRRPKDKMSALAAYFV
Sequence of human TOP3B (Q9H7E2 whole entry partner): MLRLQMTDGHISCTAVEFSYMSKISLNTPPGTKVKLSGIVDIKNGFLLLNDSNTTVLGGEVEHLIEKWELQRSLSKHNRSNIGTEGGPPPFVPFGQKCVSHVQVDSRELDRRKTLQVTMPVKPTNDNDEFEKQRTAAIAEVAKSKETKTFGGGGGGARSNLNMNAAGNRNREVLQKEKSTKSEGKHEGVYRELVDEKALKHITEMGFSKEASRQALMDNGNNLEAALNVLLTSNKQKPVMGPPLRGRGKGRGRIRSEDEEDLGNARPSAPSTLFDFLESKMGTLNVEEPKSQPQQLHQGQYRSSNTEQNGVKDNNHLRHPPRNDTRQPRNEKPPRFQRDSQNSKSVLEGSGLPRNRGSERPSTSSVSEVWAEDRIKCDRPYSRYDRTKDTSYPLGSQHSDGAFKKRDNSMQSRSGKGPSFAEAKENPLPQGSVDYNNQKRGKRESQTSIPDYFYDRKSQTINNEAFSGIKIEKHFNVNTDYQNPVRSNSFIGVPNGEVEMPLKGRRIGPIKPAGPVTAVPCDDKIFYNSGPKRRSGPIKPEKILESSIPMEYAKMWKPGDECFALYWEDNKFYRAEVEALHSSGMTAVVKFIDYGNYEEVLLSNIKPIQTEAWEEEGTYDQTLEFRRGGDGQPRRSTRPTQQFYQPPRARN
Outline: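 TOP3B (Sf9-expressed, GST/gel-filtration purified) and E. coli-expressed His-TDRD3 each at 18 nM, then DMSO or test compound, then 500 ng supercoiled pBAD/Thio plasmid; 20 mM HEPES-KOH pH 7.5, 5 mM MgCl2, 1 mM DTT, 0.1 mg/ml BSA; 37 ℃, 1 h. SDS/proteinase K stop; 1% agarose with 5 μg/mL chloroquine, SYBR Gold. Relaxed DNA gives % inhibition vs DMSO; 200 μM screen, IC50 from serial dilutions, 3–4 repeats.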

Structure (SMILES)	Selectivity for inhibition of human TOP3B versus TOP1 (human TOP1)	IC50 (human TOP3B)	Inhibition of the DNA relaxation activity of human TOP3B (human TOP3B)
Nc1nc(Nc2ccc3c(c2)CC[C@@H](N2CCCC2)CC3)nn1-c1cc2c(nn1)-c1ccccc1CCC2 [bemcentinib]	inhibits TOP3B with greater potency than TOP1	34.3 µM	Inhibition was observed
CN1CCN(C2CCN(C(=O)Nc3cc(Oc4ccc(NC(=O)C5(C(=O)Nc6ccc(F)cc6)CC5)c(F)c4)ccn3)CC2)CC1 [golvatinib]			Inhibition was observed only for bemcentinib
Cc1cn(-c2cc(NC(=O)c3ccc(C)c(Nc4nccc(-c5cccnc5)n4)c3)cc(C(F)(F)F)c2)cn1 [nilotinib]			Inhibition was observed only for bemcentinib
Cc1cn(-c2cc(NC(=O)c3ccc(C)c(Nc4nccc(-c5cnccn5)n4)c3)cc(C(F)(F)F)c2)cn1 [radotinib]			Inhibition was observed only for bemcentinib
CNC(=O)c1cc(Oc2ccc(NC(=O)Nc3cc(C(C)(C)C)nn3-c3ccc4ncccc4c3)c(F)c2)ccn1 [rebastinib]			Inhibition was observed only for bemcentinib
Cc1cc(Nc2ncnc3ccc(NC4=NC(C)(C)CO4)cc23)ccc1Oc1ccn2ncnc2c1 [tucatinib]			Inhibition was observed only for bemcentinib
